This note sets out measurements from ChEMBL document CHEMBL1132597, “Corticotropin-releasing hormone receptor antagonists: framework design and synthesis guided by ligand conformational studies” (J Med Chem, 1999).

As usually defined, the Ki is the dissociation constant of the complex between target and ligand, obtained from inhibition or displacement.

One test addresses T1, Corticotropin-releasing factor receptor 1 (Rattus norvegicus, UniProt P35353).
T1 sequence (P35353 whole entry): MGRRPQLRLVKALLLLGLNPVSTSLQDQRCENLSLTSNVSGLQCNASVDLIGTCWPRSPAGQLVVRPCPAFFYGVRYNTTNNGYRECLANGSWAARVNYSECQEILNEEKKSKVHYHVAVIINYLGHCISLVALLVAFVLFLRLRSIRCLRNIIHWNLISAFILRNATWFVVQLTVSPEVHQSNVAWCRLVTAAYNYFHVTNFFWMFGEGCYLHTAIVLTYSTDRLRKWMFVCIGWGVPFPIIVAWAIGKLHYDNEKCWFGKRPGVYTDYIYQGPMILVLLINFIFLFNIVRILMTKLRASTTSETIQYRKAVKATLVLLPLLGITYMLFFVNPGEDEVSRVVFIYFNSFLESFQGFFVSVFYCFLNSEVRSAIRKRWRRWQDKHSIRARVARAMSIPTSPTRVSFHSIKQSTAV
The test is described as follows: Binding affinity was determined against corticotropin releasing factor receptor 1.
Settings: not given
The gist of the method:
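Rat CRH1 receptor-binding assay run in pH 7.2 buffer; affinity reported as Ki.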
`CCN(c1nc(C)cc(Cl)n1)c1ccc(C(C)C)cc1I`: the inhibitory constant (Ki) entry is “Not reliable”.

Still in this test, the particulars now being: read-out: Ki.
Take `Cc1ccnc2c1c(C#N)cn2-c1ccc(C(C)C)cc1Br`: the Ki was above 10000 nM.

With `Cc1cc(Cl)c2c(C#N)cn(-c3ccc(C(C)C)cc3Br)c2n1`, the inhibitory constant (Ki) was found to be 722 nM. The same measure, in the same setting: to `Cc1cc(N2CCOCC2)c2c(C#N)cn(-c3ccc(C(C)C)cc3Br)c2n1` belongs 112 nM.

Regarding `Cc1ccc2c(C#N)cn(-c3ccc(C(C)C)cc3Br)c2[n+]1[O-]`, the Ki was above 10000 nM. The same measure, in the same setting: to `Cc1cc(Cl)nc2c1c(C#N)cn2-c1ccc(C(C)C)cc1Br` belongs 446 nM; to `COc1cc(Br)c(-n2ccc3c(C)cc(C)nc32)c(OC)c1`, 1 nM.

With `Cc1cc(C)c2c(C#N)cn(-c3ccc(C(C)C)cc3Br)c2n1`, the Ki came to 363 nM. On the same count and under the same terms, to `Cc1ccnc2c1ccn2-c1ccc(C(C)C)cc1Br` belongs above 10000 nM. As for `Cc1cc(-c2ccccc2)nc2c1ccn2-c1ccc(C(C)C)cc1Br`, the Ki was above 10000 nM. On the same count and under the same terms, next, `Cc1cc(-c2ccccc2)c2ccn(-c3ccc(C(C)C)cc3Br)c2n1`: 36 nM; `Cc1cc(-c2ccccc2)nc2c1c(C#N)cn2-c1ccc(C(C)C)cc1Br`: above 100000 nM; `Cc1cc(C)c2ccn(-c3ccc(C(C)C)cc3Br)c2n1`: 47 nM. Still for that read-out and setting: to `COc1cc(Br)c(-n2cc(C#N)c3c(C)cc(C)nc32)c(OC)c1` belongs 29 nM. Still for that read-out and setting: to `Cc1cc(C)c2c(C(=O)O)cn(-c3ccc(C(C)C)cc3Br)c2n1` belongs above 10000 nM; to `Cc1ccc2ccn(-c3ccc(C(C)C)cc3Br)c2n1`, 222 nM; to `Cc1cc(Cl)c2ccn(-c3ccc(C(C)C)cc3Br)c2n1`, 67 nM. In the case of `Cc1cc(-c2ccccc2)c2c(C#N)cn(-c3ccc(C(C)C)cc3Br)c2n1`, the Ki came to 34 nM. The same measure, in the same setting: next, `Cc1ccc2c(C#N)cn(-c3ccc(C(C)C)cc3Br)c2n1`: 1280 nM; `Cc1cc(=O)[nH]c2c1c(C#N)cn2-c1ccc(C(C)C)cc1Br`: above 10000 nM. On the same count and under the same terms, next, `Cc1cc(C)c2c(C(N)=O)cn(-c3ccc(C(C)C)cc3Br)c2n1`: above 10000 nM; `Cc1cc(C)nc(Nc2ccc(C(C)C)cc2Br)n1`: above 10000 nM. On the same count and under the same terms, next, `CCN(c1cc(C)nc(C)n1)c1ccc(C(C)C)cc1Br`: above 1000 nM.

On to `Cc1cc(C)nc(N(C)c2ccc(C(C)C)cc2I)n1`, for which the inhibition constant Ki stood at 48 nM.

Consider `Cc1cc(Cl)nc2c1ccn2-c1ccc(C(C)C)cc1Br`, for which the Ki was determined as 79 nM. Regarding `CCN(c1nc(C)nc(N2CCOCC2)n1)c1c(Br)cc(OC)cc1OC`, the Ki worked out at 43 nM. Still for that read-out and setting: next, `CCN(c1nc(C)cc(N2CCOCC2)n1)c1ccc(C(C)C)cc1Br`: 22 nM. As for `CCN(c1nc(C)cc(C)n1)c1c(Br)cc(OC)cc1OC`, the inhibition constant (Ki) was 5 nM. Take `Cc1cc(N2CCOCC2)c2ccn(-c3ccc(C(C)C)cc3Br)c2n1`: the Ki amounted to 28 nM.
